Source: ChEMBL document CHEMBL1129514 (J Med Chem, 1996)
Several values for one entry are separate records, joined by “and”; a condition that tells them apart may be missing. Equal values may be shown once.

Experiments:
[1] = target: T1, 5-hydroxytryptamine receptor 1A (Rattus norvegicus, UniProt P19327); experiment: Binding affinity towards 5-hydroxytryptamine 1A receptor in the rat brain (hippocampus) using [3H]8-OH-DPAT; assay type: tissue-based
T1 sequence (P19327 whole entry): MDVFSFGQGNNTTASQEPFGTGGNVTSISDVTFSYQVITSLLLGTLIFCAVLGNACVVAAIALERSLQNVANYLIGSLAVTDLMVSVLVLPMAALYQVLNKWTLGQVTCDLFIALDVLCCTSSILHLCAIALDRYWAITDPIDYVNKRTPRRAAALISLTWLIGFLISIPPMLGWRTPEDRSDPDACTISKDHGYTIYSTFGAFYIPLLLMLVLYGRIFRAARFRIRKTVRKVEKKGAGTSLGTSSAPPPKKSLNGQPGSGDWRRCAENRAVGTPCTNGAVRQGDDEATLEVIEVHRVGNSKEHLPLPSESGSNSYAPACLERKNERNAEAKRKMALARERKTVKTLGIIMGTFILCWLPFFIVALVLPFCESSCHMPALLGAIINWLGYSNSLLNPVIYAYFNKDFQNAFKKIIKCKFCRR
In short: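 Rat hippocampal membranes; competition binding against [3H]-8-OH-DPAT (190 Ci/mmol) using 10-14 drug concentrations, each run in triplicate. Ki derived from at least three independent competition experiments. Remaining conditions follow a previously published procedure.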

Rattus norvegicus [2] = experiment: Compound was tested for the induction of lower lip retraction in rats at a dose of 5 mg/kg; assay type: functional
In short: (§1)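 Male Wistar rats (220-260 g), compound ip as fresh aqueous solution, 6-8 animals/dose, each used once. Rats caged individually; lower lip retraction scored at 15, 30 and 45 min post-injection: 0 incisors not visible, 0.5 partly, 1 completely visible. Mean ± SEM score; Dunnett's test vs vehicle.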

Rattus norvegicus [3] = experiment: Compound was tested for the induction of lower lip retraction in rats at a dose of 1.25 mg/kg; assay type: functional; in short: as §1
Rattus norvegicus [4] = experiment: Compound was tested for the induction of behavioral syndrome(flat body posture) in rats at a dose of 10 mg/kg; assay type: functional
In short: (§2)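 Male Wistar rats (220-260 g), reserpine 1 mg/kg sc 18 h before test; compound as fresh aqueous solution ip, rats placed in cages 5 min beforehand. 45-s observation sessions began 3 min after injection, repeated every 3 min over five periods; forepaw treading and flat body posture scored 0 (absent) to 3 (intense). 6-8 rats/dose; mean ± SEM, Dunnett's test.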

Rattus norvegicus [5] = experiment: Compound was tested for the induction of behavioral syndrome (forepaw treading) in rats at a dose of 10 mg/kg; assay type: functional; in short: as §2
Rattus norvegicus [6] = experiment: Compound was tested for the induction of lower lip retraction in rats at a dose of 2.5 mg/kg; assay type: functional; in short: as §1
Rattus norvegicus [7] = experiment: Compound was tested for the induction of behavioral syndrome (forepaw treading) in rats at a dose of 5 mg/kg; assay type: functional; in short: as §2
Rattus norvegicus [8] = experiment: Compound was tested for the induction of behavioral syndrome(flat body posture) in rats at a dose of 5 mg/kg; assay type: functional; in short: as §2
Rattus norvegicus [9] = experiment: Effect on the 8-OH-DPAT-Induced Behavior(flat body posture) in Reserpine Pretreated Rats at a dose of 5 mg/kg; assay type: functional
In short: (§3)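 Reserpinized male Wistar rats (reserpine 1 mg/kg sc, 18 h prior); compound ip 15 min before 8-OH-DPAT 5 mg/kg ip, fresh aqueous solutions. Observations began 3 min after 8-OH-DPAT, repeated every 3 min for 15 min; flat body posture ranked 0-3. 6-8 rats/dose; mean ± SEM, Dunnett's test vs vehicle + 8-OH-DPAT.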

Rattus norvegicus [10] = experiment: Effect on the 8-OH-DPAT-Induced Behavior(flat body posture) in Reserpine Pretreated Rats at a dose of 10 mg/kg; assay type: functional; in short: as §3

| Ki [1] [nM] | Compound | LLR score (Rattus norvegicus [2]) | LLR score (Rattus norvegicus [3]) | Behavioral score (Rattus norvegicus [4]) | Behavioral score (Rattus norvegicus [5]) | LLR score (Rattus norvegicus [6]) | Behavioral score (Rattus norvegicus [7]) | Behavioral score (Rattus norvegicus [8]) | Behavioral score (Rattus norvegicus [9]) | Behavioral score (Rattus norvegicus [10]) |
| --- | --- | --- | --- | --- | --- | --- | --- | --- | --- | --- |
| 41300 | O=C1c2ccccc2C(=O)N1CCN1CCc2ccccc2C1 |  |  |  |  |  |  |  |  |  |
| 5 | O=C1CC2(CCCC2)CC(=O)N1CCCCN1CCc2ccccc2C1 | 2.5 | 1.2 | 11 | 2.7 | 1.9 | 2 | 7.8 | 14.5 and 8.9 | 13.7 and 7.8 |
| 1330 | O=C1CC2(CCCC2)CC(=O)N1CCN1CCc2ccccc2C1 |  |  |  |  |  |  |  |  |  |
| 140 | O=C1c2ccccc2C(=O)N1CCCCN1CCc2ccccc2C1 |  |  |  |  |  |  |  |  |  |
|  | O=C1CC2(CCCC2)CC(=O)N1CCCCN1CCN(c2ncccn2)CC1 [BUSPIRONE] | 2.4 | 1.6 | 6.4 | 0.6 | 2.3 | 0.2 | 6.8 | 14.3 and 5 | 9.5 and 3.7 |

| Compound | Ki [1] [nM] | LLR score (Rattus norvegicus [2]) | LLR score (Rattus norvegicus [3]) | Behavioral score (Rattus norvegicus [4]) | Behavioral score (Rattus norvegicus [5]) | LLR score (Rattus norvegicus [6]) | Behavioral score (Rattus norvegicus [7]) | Behavioral score (Rattus norvegicus [8]) | Behavioral score (Rattus norvegicus [9]) | Behavioral score (Rattus norvegicus [10]) |
| --- | --- | --- | --- | --- | --- | --- | --- | --- | --- | --- |
| c1ccc2c(c1)CCNC2 [1,2,3,4-TETRAHYDROISOQUINOLINE] | > 50000 |  |  |  |  |  |  |  |  |  |
